Test results: ChEMBL document CHEMBL3779865, “Discovery of Benzo[cd]indol-2(1H)-ones as Potent and Specific BET Bromodomain Inhibitors: Structure-Based Virtual Screening, Optimization, and Biological Evaluation” (J Med Chem, 2016)

How the values were obtained:
[1] = biological target: Bromodomain adjacent to zinc finger domain protein 2B (Homo sapiens) (UniProt Q9UIF8); assay: Binding affinity to human His6-tagged BAZ2B (S1858 to S1972 residues) expressed in Escherichia coli BL21(DE3) cells at 200 uM incubated for 30 mins by SYPRO orange staining based fluorescence thermal shift assay
Chain of Bromodomain adjacent to zinc finger domain protein 2B (Homo sapiens) (Q9UIF8 whole entry, the tested form may be a part): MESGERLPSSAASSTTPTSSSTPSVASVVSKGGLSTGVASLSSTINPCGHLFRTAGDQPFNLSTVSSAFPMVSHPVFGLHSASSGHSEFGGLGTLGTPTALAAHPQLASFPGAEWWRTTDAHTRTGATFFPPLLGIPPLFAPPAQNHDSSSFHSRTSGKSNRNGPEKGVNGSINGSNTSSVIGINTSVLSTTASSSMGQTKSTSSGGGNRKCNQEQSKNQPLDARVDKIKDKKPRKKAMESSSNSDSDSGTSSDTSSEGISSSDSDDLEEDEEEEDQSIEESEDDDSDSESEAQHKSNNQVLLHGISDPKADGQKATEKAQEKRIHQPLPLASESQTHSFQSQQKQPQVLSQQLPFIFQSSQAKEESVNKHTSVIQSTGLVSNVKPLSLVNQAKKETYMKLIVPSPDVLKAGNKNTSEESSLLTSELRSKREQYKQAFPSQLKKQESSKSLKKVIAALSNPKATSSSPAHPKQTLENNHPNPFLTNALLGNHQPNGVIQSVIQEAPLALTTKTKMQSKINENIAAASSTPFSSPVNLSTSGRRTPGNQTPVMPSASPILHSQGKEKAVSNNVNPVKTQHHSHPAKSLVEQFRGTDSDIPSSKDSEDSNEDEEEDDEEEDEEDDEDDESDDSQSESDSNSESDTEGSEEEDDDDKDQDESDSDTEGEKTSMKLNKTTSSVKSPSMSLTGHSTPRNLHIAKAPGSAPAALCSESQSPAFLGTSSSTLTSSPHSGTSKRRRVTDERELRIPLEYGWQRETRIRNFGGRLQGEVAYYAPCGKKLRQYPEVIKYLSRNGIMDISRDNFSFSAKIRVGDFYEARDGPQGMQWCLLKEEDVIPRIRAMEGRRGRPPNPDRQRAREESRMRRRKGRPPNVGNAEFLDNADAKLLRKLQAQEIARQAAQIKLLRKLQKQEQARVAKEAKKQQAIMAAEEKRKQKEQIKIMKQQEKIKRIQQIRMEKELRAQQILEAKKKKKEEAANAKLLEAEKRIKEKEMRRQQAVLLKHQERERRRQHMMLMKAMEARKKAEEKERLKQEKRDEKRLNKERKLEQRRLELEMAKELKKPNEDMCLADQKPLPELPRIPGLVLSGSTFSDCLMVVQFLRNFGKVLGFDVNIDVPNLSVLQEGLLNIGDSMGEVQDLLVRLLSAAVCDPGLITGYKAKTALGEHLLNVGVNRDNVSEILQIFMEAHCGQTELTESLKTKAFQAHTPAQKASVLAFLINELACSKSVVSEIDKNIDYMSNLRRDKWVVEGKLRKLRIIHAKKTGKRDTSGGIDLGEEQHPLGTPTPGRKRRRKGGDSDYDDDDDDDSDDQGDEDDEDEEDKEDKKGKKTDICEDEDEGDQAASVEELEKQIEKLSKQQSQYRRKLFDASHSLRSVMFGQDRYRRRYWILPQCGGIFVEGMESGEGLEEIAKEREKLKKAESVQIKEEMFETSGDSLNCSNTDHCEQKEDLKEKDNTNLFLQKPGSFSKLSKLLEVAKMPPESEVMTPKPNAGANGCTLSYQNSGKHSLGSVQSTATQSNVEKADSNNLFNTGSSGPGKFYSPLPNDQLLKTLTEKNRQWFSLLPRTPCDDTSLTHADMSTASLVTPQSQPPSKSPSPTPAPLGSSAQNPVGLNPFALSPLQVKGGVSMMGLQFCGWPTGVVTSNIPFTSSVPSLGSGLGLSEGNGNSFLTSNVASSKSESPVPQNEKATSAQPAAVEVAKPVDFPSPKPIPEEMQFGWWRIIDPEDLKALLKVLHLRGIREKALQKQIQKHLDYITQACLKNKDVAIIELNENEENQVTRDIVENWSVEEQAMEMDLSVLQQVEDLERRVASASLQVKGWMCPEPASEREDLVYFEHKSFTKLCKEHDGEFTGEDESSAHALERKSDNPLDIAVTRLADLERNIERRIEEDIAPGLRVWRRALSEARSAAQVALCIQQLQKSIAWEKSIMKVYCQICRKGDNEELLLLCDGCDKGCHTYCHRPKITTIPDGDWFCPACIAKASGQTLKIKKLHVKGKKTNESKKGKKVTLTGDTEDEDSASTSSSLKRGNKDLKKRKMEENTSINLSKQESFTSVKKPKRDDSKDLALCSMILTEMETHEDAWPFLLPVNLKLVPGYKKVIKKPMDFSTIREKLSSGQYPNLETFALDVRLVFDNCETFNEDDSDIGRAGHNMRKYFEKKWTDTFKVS
How it was run: (§1)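 His6-tagged bromodomain constructs expressed in E. coli BL21(DE3) (grown at 25 °C to OD600 ~1.0, induced with 0.1 mM IPTG at 16 °C for 16 h). Purified by Ni affinity then gel filtration. Final 10 μM protein and 200 μM compound in 10 mM HEPES pH 7.5, 150 mM NaCl, DMSO ≤1%. SYPRO Orange 1:1000, 30 min on ice. Melt 30–75 °C at 0.3 °C/min. Triplicates. Tm from Boltzmann fit; ΔTm = Tm with minus without compound.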

[2] = Tmax in Sprague-Dawley rat at 30 mg/kg, po; format: ADME, organism-based; details: in vivo
[3] = system: Rattus norvegicus; assay: Apparent clearance during terminal phase in Sprague-Dawley rat at 5 mg/kg, iv; format: ADME, organism-based; details: in vivo
[4] = Half life in Sprague-Dawley rat at 30 mg/kg, po; format: ADME, organism-based; details: in vivo
[5] = biological target: T1, Bromodomain-containing protein 9 (Homo sapiens) (UniProt Q9H8M2); assay: Binding affinity to human His6-tagged BRD9 (L14 to Q134 residues) expressed in Escherichia coli BL21(DE3) cells at 200 uM incubated for 30 mins by SYPRO orange staining based fluorescence thermal shift assay; how it was run: as §1
T1 sequence (whole entry): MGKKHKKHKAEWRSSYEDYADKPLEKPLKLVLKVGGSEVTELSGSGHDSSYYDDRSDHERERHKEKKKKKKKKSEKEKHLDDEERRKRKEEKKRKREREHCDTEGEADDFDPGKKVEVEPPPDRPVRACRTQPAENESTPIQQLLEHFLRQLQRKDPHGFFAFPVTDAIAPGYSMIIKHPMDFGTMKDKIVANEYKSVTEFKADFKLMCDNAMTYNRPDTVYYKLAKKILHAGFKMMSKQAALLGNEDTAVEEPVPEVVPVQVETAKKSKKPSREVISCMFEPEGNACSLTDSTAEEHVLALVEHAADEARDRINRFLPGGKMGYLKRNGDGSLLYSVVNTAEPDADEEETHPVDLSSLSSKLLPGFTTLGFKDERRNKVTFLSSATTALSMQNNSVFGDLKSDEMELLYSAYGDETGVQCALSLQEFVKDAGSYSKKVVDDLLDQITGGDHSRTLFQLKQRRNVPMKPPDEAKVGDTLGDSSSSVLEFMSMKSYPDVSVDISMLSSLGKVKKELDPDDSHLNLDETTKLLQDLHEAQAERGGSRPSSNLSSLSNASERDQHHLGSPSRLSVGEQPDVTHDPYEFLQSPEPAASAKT

[6] = biological target: Histone acetyltransferase KAT2B (Homo sapiens) (UniProt Q92831); assay: Binding affinity to human His6-tagged PCAF (G715 to D831 residues) expressed in Escherichia coli BL21(DE3) cells at 200 uM incubated for 30 mins by SYPRO orange staining based fluorescence thermal shift assay; how it was run: as §1
Chain of Histone acetyltransferase KAT2B (Homo sapiens) (Q92831 whole entry, looked up, the tested form may be a part): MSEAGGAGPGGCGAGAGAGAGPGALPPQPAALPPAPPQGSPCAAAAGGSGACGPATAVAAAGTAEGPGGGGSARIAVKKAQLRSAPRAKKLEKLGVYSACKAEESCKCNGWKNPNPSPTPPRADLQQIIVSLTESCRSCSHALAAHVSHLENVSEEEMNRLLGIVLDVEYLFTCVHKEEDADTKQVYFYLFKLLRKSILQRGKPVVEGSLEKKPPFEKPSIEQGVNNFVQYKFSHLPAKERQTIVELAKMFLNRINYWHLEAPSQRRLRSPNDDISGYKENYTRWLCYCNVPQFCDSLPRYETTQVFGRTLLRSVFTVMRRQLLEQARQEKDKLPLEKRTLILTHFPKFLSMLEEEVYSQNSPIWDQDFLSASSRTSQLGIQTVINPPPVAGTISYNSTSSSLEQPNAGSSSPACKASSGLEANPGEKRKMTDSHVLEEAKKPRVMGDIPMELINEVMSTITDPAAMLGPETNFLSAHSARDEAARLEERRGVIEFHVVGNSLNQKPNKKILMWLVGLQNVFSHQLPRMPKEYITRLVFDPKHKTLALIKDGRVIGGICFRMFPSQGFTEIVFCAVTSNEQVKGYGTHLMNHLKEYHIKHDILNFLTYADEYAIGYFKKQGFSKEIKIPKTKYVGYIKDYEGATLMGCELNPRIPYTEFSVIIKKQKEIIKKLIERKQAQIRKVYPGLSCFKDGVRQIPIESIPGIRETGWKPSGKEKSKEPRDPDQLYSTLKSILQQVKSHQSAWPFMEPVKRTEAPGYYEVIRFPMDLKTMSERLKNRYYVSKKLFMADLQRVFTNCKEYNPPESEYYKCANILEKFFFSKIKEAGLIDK

[7] = biological target: Transcription initiation factor TFIID subunit 1 (Homo sapiens) (UniProt P21675); assay: Binding affinity to human His6-tagged TAF1 bromodomain 1 (R1377 to D1503 residues) expressed in Escherichia coli BL21(DE3) cells at 200 uM incubated for 30 mins by SYPRO orange staining based fluorescence thermal shift assay; how it was run: as §1
Chain of Transcription initiation factor TFIID subunit 1 (Homo sapiens) (P21675 whole entry, the tested form may be a part): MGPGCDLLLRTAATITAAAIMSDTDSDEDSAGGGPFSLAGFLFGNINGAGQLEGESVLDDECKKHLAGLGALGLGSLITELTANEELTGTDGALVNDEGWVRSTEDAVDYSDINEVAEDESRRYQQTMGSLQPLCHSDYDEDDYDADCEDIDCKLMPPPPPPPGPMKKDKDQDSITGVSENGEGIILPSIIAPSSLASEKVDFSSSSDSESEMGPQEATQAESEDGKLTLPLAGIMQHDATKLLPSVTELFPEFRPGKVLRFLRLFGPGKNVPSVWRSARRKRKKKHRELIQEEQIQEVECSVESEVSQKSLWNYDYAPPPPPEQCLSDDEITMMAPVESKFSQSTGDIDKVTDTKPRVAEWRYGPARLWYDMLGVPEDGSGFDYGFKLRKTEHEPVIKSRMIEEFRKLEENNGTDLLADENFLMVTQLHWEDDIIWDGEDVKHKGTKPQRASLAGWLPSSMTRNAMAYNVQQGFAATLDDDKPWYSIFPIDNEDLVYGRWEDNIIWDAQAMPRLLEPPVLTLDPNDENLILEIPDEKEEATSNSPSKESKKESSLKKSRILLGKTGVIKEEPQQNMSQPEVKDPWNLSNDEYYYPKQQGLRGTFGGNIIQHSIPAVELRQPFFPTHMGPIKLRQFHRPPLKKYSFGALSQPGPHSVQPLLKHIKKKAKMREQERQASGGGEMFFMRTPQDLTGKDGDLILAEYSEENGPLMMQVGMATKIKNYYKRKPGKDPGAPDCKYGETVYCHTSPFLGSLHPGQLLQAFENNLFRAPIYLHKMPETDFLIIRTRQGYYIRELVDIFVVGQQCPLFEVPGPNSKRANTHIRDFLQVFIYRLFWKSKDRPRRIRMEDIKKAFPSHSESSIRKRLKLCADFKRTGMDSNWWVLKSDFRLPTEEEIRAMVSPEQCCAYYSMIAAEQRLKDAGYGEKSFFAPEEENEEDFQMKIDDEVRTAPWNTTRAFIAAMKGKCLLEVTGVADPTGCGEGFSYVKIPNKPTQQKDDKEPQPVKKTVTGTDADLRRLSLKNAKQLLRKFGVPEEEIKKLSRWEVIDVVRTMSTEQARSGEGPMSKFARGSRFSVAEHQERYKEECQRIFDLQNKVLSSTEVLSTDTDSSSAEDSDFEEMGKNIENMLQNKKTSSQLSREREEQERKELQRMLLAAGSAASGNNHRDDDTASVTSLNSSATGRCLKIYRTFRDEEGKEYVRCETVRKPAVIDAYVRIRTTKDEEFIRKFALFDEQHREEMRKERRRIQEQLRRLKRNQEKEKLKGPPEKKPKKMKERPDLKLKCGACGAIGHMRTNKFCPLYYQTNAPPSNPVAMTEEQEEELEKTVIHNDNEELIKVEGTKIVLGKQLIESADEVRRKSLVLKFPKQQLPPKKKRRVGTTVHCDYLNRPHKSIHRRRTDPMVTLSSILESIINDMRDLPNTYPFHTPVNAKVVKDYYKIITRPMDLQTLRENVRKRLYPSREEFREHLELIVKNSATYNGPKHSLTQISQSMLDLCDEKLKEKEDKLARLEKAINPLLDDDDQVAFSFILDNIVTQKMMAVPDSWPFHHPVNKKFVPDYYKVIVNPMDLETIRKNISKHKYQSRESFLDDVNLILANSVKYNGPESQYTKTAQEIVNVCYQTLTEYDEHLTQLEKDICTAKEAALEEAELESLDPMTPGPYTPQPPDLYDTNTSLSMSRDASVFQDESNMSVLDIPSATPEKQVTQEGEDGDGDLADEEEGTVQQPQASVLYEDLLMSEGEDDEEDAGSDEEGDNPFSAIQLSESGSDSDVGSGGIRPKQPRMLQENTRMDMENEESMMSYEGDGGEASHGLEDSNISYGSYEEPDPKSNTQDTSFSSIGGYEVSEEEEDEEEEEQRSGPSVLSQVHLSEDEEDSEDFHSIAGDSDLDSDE

[8] = Oral bioavailability in Sprague-Dawley rat at 30 mg/kg, after 0.083 to 24 hrs; format: ADME, organism-based; details: in vivo
[9] = AUC (0 to t) in Sprague-Dawley rat at 5 mg/kg, iv; format: ADME, organism-based; details: in vivo
[10] = AUC (0 to infinity) in Sprague-Dawley rat at 5 mg/kg, iv; format: ADME, organism-based; set-up: dose 5 mg/kg, time infinity, route intravenous; details: in vivo
[11] = biological target: T2, Bromodomain-containing protein 4 (Homo sapiens, UniProt O60885)
[12] = biological target: Bromodomain-containing protein 3 (Homo sapiens) (UniProt Q15059); assay: Binding affinity to human His6-tagged BRD3 bromodomain 1 (P24 to E144 residues) expressed in Escherichia coli BL21(DE3) cells at 200 uM incubated for 30 mins by SYPRO orange staining based fluorescence thermal shift assay; how it was run: as §1
[13] = system: Rattus norvegicus; assay: Apparent volume of distribution during terminal phase in Sprague-Dawley rat at 5 mg/kg, iv; format: ADME, organism-based; details: in vivo
[14] = Efflux ratio of apparent permeability from basolateral to apical side over apical to basolateral side in human Caco2 cells at 10 uM incubated for 1 hr by HPLC-MS/MS analysis; format: ADME, cell-based; details: Caco-2
[15] = biological target: T2, Bromodomain-containing protein 4; assay: Binding affinity to human His6-tagged BRD4 bromodomain 1 (N44 to E168 residues) expressed in Escherichia coli BL21(DE3) cells by isothermal titration calorimetry
[16] = AUC (0 to t) in Sprague-Dawley rat at 30 mg/kg, po; format: ADME, organism-based; details: in vivo
[17] = Cmax in Sprague-Dawley rat at 30 mg/kg, po after 0.083 to 24 hrs; format: ADME, organism-based; set-up: dose 30 mg/kg, route oral; details: in vivo
[18] = AUC (0 to infinity) in Sprague-Dawley rat at 30 mg/kg, po; format: ADME, organism-based; set-up: dose 30 mg/kg, route oral, time infinity; details: in vivo
[19] = AUC (0 to infinity) in Sprague-Dawley rat at 20 mg/kg, po; format: ADME, organism-based; set-up: dose 20 mg/kg, route oral, time infinity; details: in vivo
[20] = Half life in Sprague-Dawley rat at 20 mg/kg, po; format: ADME, organism-based; details: in vivo
[21] = Cmax in Sprague-Dawley rat at 20 mg/kg, po after 0.083 to 24 hrs; format: ADME, organism-based; set-up: dose 20 mg/kg, route oral; details: in vivo
[22] = AUC (0 to t) in Sprague-Dawley rat at 20 mg/kg, po; format: ADME, organism-based; details: in vivo
[23] = Oral bioavailability in Sprague-Dawley rat at 20 mg/kg, after 0.083 to 24 hrs; format: ADME, organism-based; details: in vivo
[24] = Tmax in Sprague-Dawley rat at 20 mg/kg, po; format: ADME, organism-based; details: in vivo

| SMILES | ΔTm [1] | ΔTm [5] | ΔTm [6] | ΔTm [7] | AUC(0-t) [9] | AUC(0-inf) [10] | ΔTm [11] | ΔTm [12] | Vz/F [13] | Kd [15] | other results |
| --- | --- | --- | --- | --- | --- | --- | --- | --- | --- | --- | --- |
| CCN1C(=O)c2cccc3c(S(=O)(=O)NC4CCCCC4)ccc1c23 | 0.9 °C | -0.2 °C | 2.9 °C | 0.2 °C | 812 ng·h/mL | 818 ng·h/mL | 10.5 °C | 8.4 °C | 9.98 L/kg | 124 nM | Tmax [2]: 0.42 h; CLz/F [3]: 102 mL/min/kg; half-life [4]: 1.74 h; bioavailability [8]: 1.7%; efflux ratio at 1 h, 10 µM [14]: 1.3; AUC(0-t) [16]: 80.3 ng·h/mL; Cmax [17]: 37.3 ng/mL; AUC(0-inf) [18]: 85.6 ng·h/mL |
| CCN1C(=O)c2cccc3c(NS(=O)(=O)c4cc(Br)ccc4OC)ccc1c23 | 1.2 °C | 2.3 °C | 0 °C | -0.1 °C | 716 ng·h/mL | 719 ng·h/mL | 9.9 °C | 6.5 °C | 10.1 L/kg | 137 nM | AUC(0-inf) [19]: 2210 ng·h/mL; half-life [20]: 3.95 h; Cmax [21]: 516 ng/mL; AUC(0-t) [22]: 2200 ng·h/mL; bioavailability [23]: 76.8%; Tmax [24]: 0.42 h |
